Compound activity: PubChem, Johns Hopkins Ion Channel Center
MrgX1 antag: human MrgX1 receptor antagonism, primary screen; B-score at 10 µM; Q96LB2; MRGX1-HEK293 calcium flux, Fluo-4, BAM8-22 antagonism; hits give low values; 310,000 compounds, 1.3% hits;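 active means calcium-response B-score plate-corrected more than 3 library SD below zero, starting fluorescence within 5 deviations, no agonist response on first addition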;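 further: peak minus trough fluorescence over baseline after final BAM8-22 challenge near maximal dose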
Target sequence (Q96LB2 whole entry, looked up): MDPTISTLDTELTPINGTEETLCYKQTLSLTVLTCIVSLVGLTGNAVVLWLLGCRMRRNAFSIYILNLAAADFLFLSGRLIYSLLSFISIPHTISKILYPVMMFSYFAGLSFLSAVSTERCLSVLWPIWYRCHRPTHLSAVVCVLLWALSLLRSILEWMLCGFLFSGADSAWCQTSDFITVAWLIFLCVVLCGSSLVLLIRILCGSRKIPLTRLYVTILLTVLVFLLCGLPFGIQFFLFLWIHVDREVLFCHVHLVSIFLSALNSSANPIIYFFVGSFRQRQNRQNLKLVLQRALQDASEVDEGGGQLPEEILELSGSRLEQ
RGS4 block: inhibitors of human RGS4 | P49798 | HEK293 M3R/RGS4 inducible, Fluo-4 calcium flux; hits give high values; triggered by carbachol at its EC20 | B-score at 10 µM | 310,000 compounds, 0.45% hits | AID 463165;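 active means B-score, a plate-corrected calcium signal, over three deviations above library mean, with baseline fluorescence within five deviations of library mean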;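 further: RGS4 expression induced by doxycycline in cells with stable M3 receptor; B-score is computed from the integrated fluorescence ratio over baseline after carbachol; higher B-score means a larger calcium signal and so more RGS4 inhibition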
Target sequence (P49798 whole entry, looked up): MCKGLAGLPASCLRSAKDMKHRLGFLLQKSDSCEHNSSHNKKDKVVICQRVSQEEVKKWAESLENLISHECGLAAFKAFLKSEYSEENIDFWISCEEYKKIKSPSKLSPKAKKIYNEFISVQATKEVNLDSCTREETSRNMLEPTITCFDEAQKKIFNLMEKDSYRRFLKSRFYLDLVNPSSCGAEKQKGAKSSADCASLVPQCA
MrgX1 allo act: allosterically activates human MrgX1 receptor signaling. Q96LB2. MrgX1-HEK293, Fluo-4 calcium flux, FDSS; hits give high values. B-score at 10 µM. 310,000 compounds, 0.63% hits. AID 588675;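 active means plate-corrected calcium response at least 3 library SD above typical, normal starting fluorescence, not activating the receptor alone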;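 further: compound read alongside a low EC10 to EC30 dose of BAM8-22 agonist; peak minus trough fluorescence over baseline measured at the second addition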
RGS4 pot: potentiators or activators of RGS4; HEK293 M3R/inducible RGS4, carbachol calcium flux Fluo4; hits give low values; B-score at 10 µM; 310,000 compounds, 0.92% hits;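 active means B-score of the integrated calcium signal more than 4 SD below the library mean, with starting fluorescence not abnormally high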;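 further: negative B-score means reduced calcium response which marks RGS4 activation or potentiation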
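Detection: kinetic calcium fluorescence imaging with Fluo4-AM dye, 2 µM / Material: HEK293 cells with stable M3R and inducible RGS4 / Schedule: recording 10 s baseline at 1 Hz, 100 s post-agonist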
MrgX1 ag: activates human MrgX1 receptor signaling; MrgX1-HEK293 cells, Fluo-4 calcium fluorescence, agonist mode; hits give high values; 310,000 compounds, 0.44% hits; B-score at 10 µM;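 active means calcium response B-score plate-corrected fluorescence ratio at least 3 library SD, with starting fluorescence B-score inside 5 SD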
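Assay system: MrgX1-expressing HEK293 cells / Amount: fifteen thousand cells per well / Doses: test compound in the initial addition of three / Timing: cells plated overnight, dye loaded 0.5 h 37 °C, 0.5 h room temperature / Technique: kinetic calcium dye fluorescence, Fluo-4 NW / Control set: positive and negative controls per plate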
* marks the source's active call; other numbers are inactive results; i = inactive; / = not tested or not shown. Sampled rows, rich in hits. Any-hit rate of the full collection: about 3.5%.

SMILES	MrgX1 antag	RGS4 block	MrgX1 allo act	RGS4 pot	MrgX1 ag
N#CCCN(C(=O)COC(=O)c1ccc(CNS(=O)(=O)c2ccc(F)c(Cl)c2)cc1)c1ccc(F)cc1	i	i	i	-8.8*	i
O=[N+]([O-])c1cccc(-n2nnnc2CNCc2ccccc2)c1	i	i	i	i	i
COc1cc(/C=C2\C(=N)N3N=C(S(C)(=O)=O)SC3=NC2=O)ccc1OC(=O)c1cccs1	i	i	8.2*	i	i
O=C(Nc1cccc(S(=O)(=O)NC2=NCCC2)c1)c1cc(-c2ccco2)nc2ccccc12	i	i	i	i	i
c1ccc(CSc2nnc(Cc3ccccc3)o2)cc1	i	i	i	i	i
CC(C)c1ccc(C(C)NC(=S)NC2CCCCC2)cc1 (stereo not given)	i	i	i	i	i
O=[N+]([O-])c1cccc(S(=O)(=O)N/N=C\c2ccc3c(c2)OCO3)c1	i	i	13*	i	i
O=C(O)c1ccc(CNC(=O)c2ccccc2NC(=O)c2ccc([N+](=O)[O-])cc2)cc1	-4.9*	i	i	i	i
COc1ccc(C2SCC(=O)N2Cc2ccccc2)cc1 (stereo not given)	i	i	i	i	i
CCN1CCN(C(CNS(=O)(=O)c2cccs2)c2cccnc2)CC1 (stereo not given)	i	i	i	i	i
CCOC(=O)N1CCN(S(=O)(=O)c2ccc(C(=O)N(CCCN(C)C)c3nc4c(F)cc(F)cc4s3)cc2)CC1	-7.9*	i	i	i	i
CS(=O)(=O)/C(C#N)=C\c1cnc(S(=O)(=O)c2ccccc2)s1	i	i	i	i	29*
CCCC(=O)C1=C(O)C(C(=O)OC)C(C)(C)CC1=Nc1cccc2ccccc12 (stereo not given)	i	i	8.1*	i	i
CCN(CC)CCOC(=O)C1(c2ccc(OC)c(OC)c2)CCCC1	i	i	i	i	i
O=C(CCCNC(=O)c1ccc(Cl)cc1)OCc1cccc(Br)c1	i	i	i	i	i
C(=N/Nc1nc(-c2ccccc2)cc(-c2ccccc2)n1)/c1cccnc1	i	i	i	-7.1*	i
CCOC(=O)C1CCCN(C(=O)c2cccc([N+](=O)[O-])c2C)C1 (stereo not given)	i	i	i	i	i
CCCN1CCc2c(sc(NC(=S)NC(=O)c3ccccc3)c2C#N)C1	i	i	i	i	80*
Cc1ccccc1NC1=NCC(c2ccc([N+](=O)[O-])cc2)S1 (stereo not given)	-5.7*	i	i	i	i
O=C1C2CC=CCC2C(=O)N1c1ccc(NCCc2ccc(O)cc2)c([N+](=O)[O-])c1 (stereo not given)	-5.2*	i	i	i	i
CCOc1ccc(NC(=O)CSc2nnc(CCNC(=O)c3ccc(OC)cc3)n2C)cc1	-6.3*	i	i	i	i
COc1ccc(-n2cc(-c3ccccc3)c3c(N4CC(C)OC(C)C4)ncnc32)cc1 (stereo not given)	i	i	i	-7*	i
Cn1cc([N+](=O)[O-])c(C(=O)NNC(=O)c2ccc([N+](=O)[O-])cc2)n1	-5.4*	i	i	i	i
N#CC1=C(N)SC(N)=C(C#N)C1c1c(Cl)cccc1Cl	i	i	i	i	42*
CC(C)CNC(=O)c1cccc(NC(=O)CSc2ccccc2)c1	i	i	i	i	i
SMILES	MrgX1 antag	RGS4 block	MrgX1 allo act	RGS4 pot	MrgX1 ag
CCOc1ccccc1Nc1ncccc1C(=O)O	i	i	i	i	i
CSc1ccccc1C(=O)NCc1ccccc1C	i	i	i	i	i
Cc1c(C(=O)Oc2cc(N)n(S(C)(=O)=O)n2)cccc1[N+](=O)[O-]	i	i	6.7*	i	i
O=C(N/N=C/c1ccncc1)c1ccc(NS(=O)(=O)c2cccs2)cc1	i	i	9.6*	i	i
CCOC(=O)C(Cc1ccccc1)NC(=O)Cn1nnc(-c2ccc(SC)cc2)n1 (stereo not given)	-6.9*	i	i	i	i
O=C(CCN1C(=O)/C(=C\c2ccccc2)SC1=S)Nc1ccc(C(=O)O)cc1	i	i	14*	i	i
COc1cccc(-c2nn(C)c3sc(C(=O)N4CCN(c5ccccn5)CC4)cc23)c1	i	i	i	-11*	i
CC(C)C(O)(C#CCN1CCCC1)c1ccccc1 (stereo not given)	i	i	i	-7.5*	i
CC(C)Cc1ccc(C(=O)NCCOc2ccccc2)o1	i	i	i	i	i
CC(C)(O)CC[C@@H](O)[C@](C)(O)[C@H]1CC[C@@]2(O)C3=CC(=O)[C@@H]4C[C@@H](O)[C@@H](O)C[C@]4(C)[C@H]3CC[C@]12C	i	i	i	i	i
COC(=O)c1ccc(CSCc2ccc(C#N)cc2)cc1	i	i	i	i	i
CC(=O)Nc1ccc(NC(=O)CCC(=O)OCC(=O)c2ccc(C)c([N+](=O)[O-])c2)cc1	-5.6*	i	i	i	i
O=C(NC(=S)NCCCN1CCOCC1)c1cccc2ccccc12	i	i	i	i	i
O=C(CN1C(=O)S/C(=C\c2cc(Cl)c(O)c(Cl)c2)C1=O)Nc1ccccc1	i	i	i	i	27*
